Values after ≈ are worked out from the molar mass of the structure shown. Active and inactive are the calls of the source. The calls are words filed in the database; no cut-off is given here. *1 amine or outer side, *2 acyl side, *3 side chain or, on linkers, in order; H or OH if unused. Where a SMILES comes first, the peptide text is derived from it. [ ]: non-standard residue; d: D form. The star is where a group is joined. X1 = C/C(=N\OCC(=O)[*:2])c1ccc(N[*:1])cc1; Benzoyl(5-Br-2-OH) = O=C(c1cc(Br)ccc1O)*; Palmitoyl = CCCCCCCCCCCCCCCC(=O)*
Legend:
HepG2 = experiment: Cytostatic activity against human HepG2 cells assessed as reduction in cell viability incubated for 24 hrs by MTT assay; format: functional, cell-based; conditions: HepG2, 24 h
Method in brief: (§1)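 MTT viability assay after 24 h exposure of MonoMac6 human monocytic cells or HepG2 human hepatocellular carcinoma cells. Top concentration 200 μM. IC50 taken from dose-response curves as the concentration reducing viability to 50% of maximal.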

[1] = Selectivity index, ratio of IC50 for cytostatic activity against human HepG2 cells to MIC for antimycobacterial activity against Mycobacterium tuberculosis H37Rv ATCC 27294; format: toxicity, cell-based; conditions: read-out: Selectivity Index
Method in brief: (§2)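 MTT assay on MonoMac6 or HepG2 cells after 24 h exposure, top concentration 200 µM. SI = IC50 (µM)/MIC (µM) against H37Rv from the 4-week Sula medium assay.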

MONO-MAC-6 = experiment: Cytostatic activity against human MONO-MAC-6 cells assessed as reduction in cell viability incubated for 24 hrs by MTT assay; format: functional, cell-based; conditions: MONO-MAC-6, 24 h; method in brief: as §1
[2] = Selectivity index, ratio of IC50 for cytotoxicity against mouse bone marrow derived macrophages to MIC for antimycobacterial activity against Mycobacterium tuberculosis H37Rv ATCC 27294; format: toxicity; conditions: read-out: Selectivity Index
Method in brief: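 Murine bone marrow-derived macrophages exposed for 48 h, top concentration 100 µM. Viability read by MTT and IC50 taken from dose-response curves. SI = IC50/MIC against H37Rv.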

[3] = Retention time of the compound by RP-HPLC analysis; format: physicochemical
Method in brief: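 Analytical RP-HPLC on a C18 column (5 μm, 100 Å, 4.6 × 150 mm). Eluent A 0.1% TFA in water, eluent B 0.1% TFA in acetonitrile-water 80:20. Gradient 0% B for 5 min, to 60% B at 15 min, to 100% B at 25 min. Flow 1 mL/min, detection at 220 nm.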

[4] = Selectivity index, ratio of IC50 for cytostatic activity against human MONO-MAC-6 cells to MIC for antimycobacterial activity against Mycobacterium tuberculosis H37Rv ATCC 27294; format: toxicity, cell-based; conditions: read-out: Selectivity Index; method in brief: as §2
[5] = Cytotoxicity against mouse bone marrow derived macrophages assessed as reduction in cell viability incubated for 48 hrs by MTT assay; format: toxicity, cell-based, Macrophage
Method in brief: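 Murine bone marrow-derived macrophages exposed for 48 h, viability by MTT. Highest concentration tested 100 µM. IC50 taken from dose-response curves.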

[6] = Stability in rat liver lysosomal homogenate assessed as drug degradation at 50 uM and measured upto 24 hrs by HPLC-MS analysis; format: ADME, subcellular, Lysosome; conditions: tissue homogenate
Method in brief: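 Conjugates incubated in rat liver lysosomal homogenate. Reaction mixtures sampled at 5 min, 1 h, 2 h, 4 h, 8 h and 24 h and analysed by HPLC-MS (chromatograms and mass spectra) to identify intact conjugate, fragments and cleavage sites.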

[7] = Stability of the compound in Sula's semisynthetic medium containing 10% DMSO assessed as 2-hydroxyacetyl-tuftsin derivative formation at pH 6.5 at 2 mg/ml after 4 weeks at 37 degree C by reverse phase HPLC analysis
Method in brief: (§3)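 Conjugate incubated in Sula semisynthetic medium (pH 6.5) at 37 °C for 4 weeks. Decomposition to free salicylanilide and 2-hydroxyacetyl-tuftsin derivative followed by analytical RP-HPLC and mass spectrometry.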

[8] = test system: Mycobacterium tuberculosis; experiment: Antimycobacterial activity against Mycobacterium tuberculosis H37Rv ATCC 27294 assessed as reduction in colony forming unit after 28 days by serial dilution method; format: functional, organism-based; conditions: time 28.0 day
Method in brief: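 After the 4-week MIC incubation in Sula semisynthetic medium (pH 6.5), growth inhibition confirmed by plating on Löwenstein-Jensen solid medium and counting colony forming units.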

[9] = test system: Mycobacterium tuberculosis; experiment: […] antimycobacterial activity against Mycobacterium tuberculosis H37Rv ATCC 27294 infected in human MONO-MAC-6 cells assessed as reduction in colony forming unit at 125 uM for 6 days by colony counting based analysis; format: functional, organism-based; conditions: time 6.0 day
Method in brief: (§4)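 MonoMac6 monolayers infected with H37Rv, then treated with compound at 125 or 250 µM for 3 days. Treatment repeated with fresh compound solution for another 3 days. Intracellular bacteria quantified as CFU against untreated infected cells.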

[10] = Stability of the compound in Sula's semisynthetic medium containing 10% DMSO assessed as free salicylanilide formation at pH 6.5 at 2 mg/ml after 4 weeks at 37 degree C by reverse phase HPLC analysis; method in brief: as §3
[11] = test system: Mycobacterium tuberculosis; experiment: […] antimycobacterial activity against Mycobacterium tuberculosis H37Rv ATCC 27294 infected in human MONO-MAC-6 cells assessed as reduction in colony forming unit at 250 uM for 6 days by colony counting based analysis; format: functional, organism-based; conditions: time 6.0 day; method in brief: as §4
[12] = test system: Mycobacteroides abscessus; experiment: Antimycobacterial activity against Mycobacterium abscessus ATCC 19977 assessed as reduction in colony forming unit after 7 days by serial dilution method; format: functional, organism-based; conditions: time 7.0 day
Method in brief: (§5)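 MIC determined in Sula semisynthetic medium, pH 6.5, 1 week incubation. Growth inhibition confirmed by plating on Löwenstein-Jensen solid medium and counting CFU. Bacteria inoculated without drug served as growth control.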

[13] = test system: Mycobacteroides abscessus; experiment: Antimycobacterial activity against Mycobacterium abscessus ATCC 19977 assessed as reduction in bacterial growth after 7 days by serial dilution method; format: functional; conditions: ATCC 19977, 168 h, time 7 day; method in brief: as §5
[14] = test system: Mycobacterium tuberculosis; experiment: Antimycobacterial activity against Mycobacterium tuberculosis H37Rv ATCC 27294 assessed as reduction in bacterial growth after 28 days by serial dilution method; format: functional; conditions: H37Rv ATCC 27294, 672 h, time 28 day
Method in brief: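 Broth MIC in Sula semisynthetic medium, pH 6.5; 4-week incubation, with 21-day values […] where indicated. Drug-free inoculated bacteria served as growth control. MIC also expressed as drug content (µg/mL) = MIC (µM) × average SAL molar mass × number of SAL per conjugate / 1000.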

SMILES | IC50 (HepG2) [µM] | selectivity ratio [1] | IC50 (MONO-MAC-6) [µM] | selectivity ratio [2] | Retention_time [3] [min] | selectivity ratio [4] | IC50 at 48 h [5] [µM] | Stability [6] | Stability [7] | Activity [8] | Activity [9] | Stability [10] | Activity [11] | Activity [12] | MIC [13] [µM] | MIC [14] [µM]
C/C(=N\OCC(=O)NCC(=O)N[C@@H](Cc1ccccc1)C(=O)N[C@@H](CC(C)C)C(=O)NCC(=O)N[C@H](C(=O)N[C@@H](CCCCN)C(=O)N1CCC[C@H]1C(=O)N[C@@H](CCCCN)C(=O)NCC(=O)N[C@H](C(=O)N[C@@H](CCCCN)C(=O)N1CCC[C@H]1C(=O)N[C@@H](CCCCN)C(=O)NCC(=O)N[C@H](C(=O)N[C@@H](CCCCN)C(=O)N1CCC[C@H]1C(=O)N[C@@H](CCCCN)C(=O)NCC(=O)N[C@H](C(=O)N[C@@H](CCCCN)C(=O)N1CCC[C@H]1C(=O)N[C@@H](CCCCN)C(=O)NCC(N)=O)[C@@H](C)O)[C@@H](C)O)[C@@H](C)O)[C@@H](C)O)c1ccc(NC(=O)c2cc(Br)ccc2O)cc1 | 112 | 0.8 | 86.6 | 0.7 | 15.7 | 0.6 | 92.1 | Unstable |  |  |  |  |  |  |  | 
C/C(=N\OCC(=O)NCC(=O)N[C@@H](Cc1ccccc1)C(=O)N[C@@H](CC(C)C)C(=O)NCC(=O)N[C@H](C(=O)N[C@@H](CCCCN)C(=O)N1CCC[C@@H]1C(=O)N[C@H](CCCCN)C(=O)NCC(=O)N[C@@H](C(=O)N[C@H](CCCCN)C(=O)N1CCC[C@H]1C(=O)N[C@H](CCCCN)C(=O)NCC(=O)N[C@@H](C(=O)N[C@@H](CCCCN)C(=O)N1CCC[C@@H]1C(=O)N[C@H](CCCCN)C(=O)NCC(=O)N[C@@H](C(=O)N[C@H](CCCCN)C(=O)N1CCC[C@H]1C(=O)N[C@H](CCCCN)C(=O)NCC(N)=O)[C@H](C)O)[C@H](C)O)[C@H](C)O)[C@@H](C)O)c1ccc(NC(=O)c2cc(Br)ccc2O)cc1 |  |  |  |  |  |  |  |  | Stable | Active | inactive | Stable | Active | Active |  | 
CCCCCCCCCCCCCCCC(=O)NCCCC[C@H](NC(=O)[C@@H]1CCCN1C(=O)[C@H](CCCCN)NC(=O)[C@@H](NC(=O)CO/N=C(\C)c1ccc(NC(=O)c2cc(Br)ccc2O)cc1)[C@@H](C)O)C(=O)NCC(=O)N[C@H](C(=O)N[C@@H](CCCCN)C(=O)N1CCC[C@H]1C(=O)N[C@@H](CCCCN)C(=O)NCC(=O)N[C@H](C(=O)N[C@@H](CCCCN)C(=O)N1CCC[C@H]1C(=O)N[C@@H](CCCCN)C(=O)NCC(=O)N[C@H](C(=O)N[C@@H](CCCCN)C(=O)N1CCC[C@H]1C(=O)N[C@@H](CCCCN)C(=O)NCC(N)=O)[C@@H](C)O)[C@@H](C)O)[C@@H](C)O ({Benzoyl(5-Br-2-OH)}-[X1]TKPK(Palmitoyl)GTKPKGTKPKGTKPKG-NH2) | 37.6 | 0.4 | 16.5 | 0.2 | 18.4 | 0.2 | 20.4 | Unstable |  | Active | Active |  | Active | Active | 74.3 (≈ 200 µg/mL) | 92.9 (≈ 250 µg/mL)
C/C(=N\OCC(=O)N[C@H](C(=O)N[C@@H](CCCCN)C(=O)N1CCC[C@H]1C(=O)N[C@@H](CCCCN)C(=O)NCC(N)=O)[C@@H](C)O)c1ccc(NC(=O)c2cc(Br)ccc2O)cc1 ({Benzoyl(5-Br-2-OH)}-[X1]TKPKG-NH2) | > 200 | > 9.2 | > 200 | 4.6 | 15.6 | > 9.2 | > 100 | Unstable |  | Active | Active |  | Active | Active | 174 (≈ 160 µg/mL) | 21.8 (≈ 20 µg/mL)

Reference: ChEMBL document CHEMBL5252539, “In vitro biological evaluation of new antimycobacterial salicylanilide-tuftsin conjugates” (Eur J Med Chem, 2017)
